{"source": "ChEMBL document CHEMBL1152819", "about": "“Evaluation of hexadecyloxypropyl-9-R-[2-(Phosphonomethoxy)propyl]- adenine, CMX157, as a potential treatment for human immunodeficiency virus type 1 and hepatitis B virus infections” (Antimicrob Agents Chemother, 2007)", "key": {"[1]": {"system": "Human immunodeficiency virus 1", "test": "Antiviral activity against HIV1 LAI in human MT2 cells assessed as inhibition of p24 antigen production by ELISA", "format": "functional, organism-based", "conditions": "Human immunodeficiency virus 1, LAI", "outline": "(§1)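 MT-2 cells in RPMI 1640 with 10% FBS and 10 mM HEPES, infected with HIV-1 LAI at MOI 0.001 TCID50/cell. Incubated with threefold serial dilutions, three wells per dilution. EC50 taken as the concentration inhibiting p24 antigen production by 50%.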"}, "[2]": {"system": "Human immunodeficiency virus 1", "test": "Antiviral activity against HIV1 in human MT2 cells", "format": "functional, organism-based", "outline": "as §1"}}, "data": [{"smiles": "CCCCCCCCCCCCCCCCOCCCOP(=O)(O)CO[C@H](CO)Cn1cnc2c(N)ncnc21", "values": [{"measurement": "EC50", "setting": "[1]", "result": 7, "unit": "nM"}]}, {"smiles": "CCCCCCCCCCCCCCCCOCCCOP(=O)(O)COCCn1cnc2c(N)nc(N)nc21", "values": [{"measurement": "EC50", "setting": "[2]", "result": 0.02, "unit": "nM"}]}]}
